# Assay results collected from several papers.
# Each line is one published result; the experiments were not run side by side.
# Target: Myotonin-protein kinase (DMPK, Homo sapiens, UniProt Q09013)
# Residues used in one study (Q09013 1-629): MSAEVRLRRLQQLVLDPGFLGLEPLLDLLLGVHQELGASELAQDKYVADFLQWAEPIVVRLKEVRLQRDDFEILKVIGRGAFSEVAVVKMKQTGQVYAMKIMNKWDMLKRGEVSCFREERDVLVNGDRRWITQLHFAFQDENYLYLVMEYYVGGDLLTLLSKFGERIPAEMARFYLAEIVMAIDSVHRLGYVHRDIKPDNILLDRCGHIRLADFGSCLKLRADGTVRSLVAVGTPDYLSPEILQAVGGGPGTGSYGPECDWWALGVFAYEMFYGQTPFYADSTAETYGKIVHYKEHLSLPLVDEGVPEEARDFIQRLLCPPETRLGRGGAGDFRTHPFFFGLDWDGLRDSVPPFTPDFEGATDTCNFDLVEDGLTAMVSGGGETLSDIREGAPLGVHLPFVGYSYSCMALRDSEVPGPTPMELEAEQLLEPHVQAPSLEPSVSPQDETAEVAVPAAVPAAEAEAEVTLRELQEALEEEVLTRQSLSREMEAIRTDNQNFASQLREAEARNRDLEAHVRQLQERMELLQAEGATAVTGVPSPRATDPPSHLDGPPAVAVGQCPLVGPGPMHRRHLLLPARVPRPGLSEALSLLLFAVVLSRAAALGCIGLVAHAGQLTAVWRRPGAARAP
Structure (SMILES),assay,setting,measurement,result
C#Cc1n[nH]c2c(-c3cn([C@@H](C)c4ccccc4)c(=O)[nH]c3=O)cc(F)cc12,"enzyme activity, inhibitor",0.1 µM,inhibition,-4%
Cn1cc(-c2cc(F)cc(N3CCn4c(cc5c4CCCC5)C3=O)c2CO)cc(Nc2ccc(N3CCN(C4COC4)CC3)cn2)c1=O,"enzyme activity, inhibitor",0.1 µM,inhibition,-7%
CC(C)(C)c1cc(C=C(C#N)C#N)cc(Br)c1O,"enzyme activity, inhibitor",0.5 µM,remaining activity,96.9%
C#Cc1n[nH]c2c(-c3cn([C@@H](C)c4ccccn4)c(=O)[nH]c3=O)cc(F)cc12,"enzyme activity, inhibitor",0.1 µM,inhibition,3.2%
COc1ncccc1-c1cnn2ccc(N3CCN(C(=O)OC(C)C)CC3)nc12,"binding, competition with immobilised ligand",1 µM,remaining binding,98%
Cc1nn(C)cc1-c1nc2c(N3CCN(Cc4ccc(Cl)cc4)CC3)c(Cl)cnc2[nH]1,"binding, competition with immobilised ligand",1 µM,remaining binding,100%
Cn1cncc1[C@](O)(COc1ccc(C#N)cc1-c1ccc(OC(F)(F)F)cc1)c1ccc(C#N)cc1,"cell-free assay, competition with immobilised ligand",1 µM,remaining binding,98%
Cn1cc(-c2cccc(N3CCc4c(sc5c4CC(C)(C)C5)C3=O)c2CO)cc(Nc2ccncn2)c1=O,"enzyme activity, inhibitor",1 µM,inhibition,-4%
O=c1[nH]c2ccccc2n1C1CCN(Cc2ccc(-c3[nH]c4cc5ncnc5cc4nc3-c3ccccc3)cc2)CC1,cell-free assay,0.5 µM,remaining signal,98%
Nc1ncc(-c2nc(N3CCOCC3)nc(N3CCOCC3)n2)c(C(F)F)n1,"binding, competition with immobilised ligand",10 µM,remaining binding,76%
